CHRM5 antagonist: CHRM5 antagonism in calcium assay; CHO-hM5 cells, Fluo-8 calcium fluorescence, ACh EC80; hit rate 0.59% among 360,000; AID 624040; inhibition, % at 3 µM; P08912;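 active = inhibition above a per-plate cutoff, the mean of that plate's test compounds plus 3 SD, cut at about 27% in these data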;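 note: 0% = acetylcholine EC80 with DMSO and 100% = DMSO without agonist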
Target sequence (P08912 whole entry, looked up): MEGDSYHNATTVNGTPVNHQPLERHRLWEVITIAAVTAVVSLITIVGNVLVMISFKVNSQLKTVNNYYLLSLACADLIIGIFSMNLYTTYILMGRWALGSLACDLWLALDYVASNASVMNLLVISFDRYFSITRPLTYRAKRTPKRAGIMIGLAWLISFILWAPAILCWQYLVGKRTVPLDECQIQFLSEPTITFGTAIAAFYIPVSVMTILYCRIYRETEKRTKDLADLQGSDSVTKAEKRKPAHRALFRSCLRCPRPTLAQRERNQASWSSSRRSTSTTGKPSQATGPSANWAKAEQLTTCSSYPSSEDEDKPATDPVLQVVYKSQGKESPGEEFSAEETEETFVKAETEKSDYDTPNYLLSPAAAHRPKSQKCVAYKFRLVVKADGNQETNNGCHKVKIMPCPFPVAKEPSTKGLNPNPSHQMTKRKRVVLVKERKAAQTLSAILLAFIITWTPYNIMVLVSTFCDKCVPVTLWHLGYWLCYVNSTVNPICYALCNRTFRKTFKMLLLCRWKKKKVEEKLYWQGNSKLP
CHRM4 antagonist: antagonists of human muscarinic M4 receptor (CHRM4) | CHO-hM4 cells, ACh EC80, Fluo-8 calcium fluorescence | inhibition, % at 3 µM | P08173 | hit rate 0.73% among 360,000 | AID 624125;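 active = inhibition above its plate's cutoff, the mean inhibition of sample wells plus 3 SD, cut at about 27% in these data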;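 note: 0% = acetylcholine EC80 with DMSO and 100% = DMSO without agonist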
CHRM5 agonist: CHRM5 agonism in calcium assay; P08912; CHO-K1 hM5 cells, Fluo-8 calcium fluorescence; 0% DMSO wells, 100% maximal acetylcholine response; activation, % at 3 µM; hit rate 0.19% among 360,000;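 active = activation above the run's mean over test compounds plus 3 SD, cut at about 23% in these data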;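 note: signal is peak over basal fluorescence ratio across the kinetic read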
CHRM4 agonist: agonists of human muscarinic M4 receptor (CHRM4) | CHO-K1 hM4/Gqi5, Fluo-8 calcium fluorescence; vehicle 0%, full acetylcholine response 100% | activation, % at 3 µM | hit rate 0.14% among 360,000;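 active = activation above the run mean over all test wells plus 3 SD, cut at about 32% in these data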;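 note: peak over basal fluorescence ratio per well then scaled between controls; 0% = DMSO wells and 100% = acetylcholine at EC100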
M5 PAM: positive allosteric modulators of human muscarinic M5 receptor; P08912; CHO-K1 hM5, Fluo-8 calcium, ACh EC20 PAM; 0% = ACh EC20, 100% = ACh EC100; activation, % at 3 µM; hit rate 0.3% among 360,000;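 active = activation above the run cutoff, the mean activation of all test compounds plus 3 SD, cut at about 18% in these data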
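System: CHO-K1 hM5 cells. Reagent: acetylcholine, EC20 level. Compound dosing: single dose, 3 µM nominal final test concentration. Timing: Post-acetylcholine fluorescence recording 140 s. Detection: Fluo-8 calcium fluorescence. Read-out: % activation, ACh-normalized. Benchmarks: ACh EC20 and EC100 wells. Repeats: singlicate, one well per test compound.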
M4 PAM: positive allosteric modulators of human muscarinic M4 receptor. P08173. CHO-K1 hM4/Gqi5, Fluo-8 calcium fluorescence, ACh EC20; 0% = ACh EC20, 100% = maximal ACh. activation, % at 3 µM. hit rate 0.4% among 360,000. AID 624126;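 active = activation above its plate's cutoff, the mean activation of sample wells plus 3 SD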
* hit, by the source's call; ! = not active in a repeat. Only some compounds are listed: those with a hit (about 1.8% of all), similar ones and a draw of the others.

SMILES	CHRM5 antagonist	CHRM4 antagonist	CHRM5 agonist	CHRM4 agonist	M5 PAM	M4 PAM
CC(=O)c1cn(CCOc2cc(C)ccc2C)c2ccccc12	33*	17	0	12	-23	-17
CCOC(=O)C1CCCN(C(=S)Nc2cccc(Cl)c2)C1 (centres undefined)	-2	7	33*	6	-12	-4
CN(C(=O)COC(=O)C1c2ccccc2Oc2ccccc21)C1CCS(=O)(=O)C1 (centres undefined)	-5	95*	-13	1	2	-15
COc1ccc(C2CC(c3ccccc3)=NN2c2ccc(C(N)=O)cc2)cc1 (centres undefined)	30*	8	-5	4	-1	-4
O=C(/C=C/c1ccccc1)NC(NC(=S)Nc1cc(Cl)ccc1Cl)C(Cl)(Cl)Cl (centres undefined)	51*	15	2	11	-16	-8
Cc1ccc(S(=O)(=O)NCCCN2CCCC2)cc1	23	17	-3	6	15	21*
O=C(O)C1CCCCC1C(=O)NCCCn1ccnc1 (centres undefined)	1	16	-2	0	-1	-7
Cn1c(=O)c2nc(NCc3ccccc3)cnc2n(C)c1=O	-1	-1	4	1	2	1
O=C(O)C1(Cc2nc3ccccc3[nH]2)CCCC1	11	-4	-2	0	-2	-2
CCNC(=O)NC1c2ccccc2CSc2ccccc21 (centres undefined)	-9	1	-6	1	12	1
COc1ccc(S(=O)(=O)/N=C2/C=CC(=O)C(C)=C2C)cc1	2	2	0	1	1	5
Oc1ccc(Nc2nc(-c3ccc(O)cc3)cs2)cc1	0	-2	1	0	12	34*
CCCCn1nnnc1C(c1cc2ccccc2o1)N1CCN(CC(=O)NC(C)C)CC1 (centres undefined)	-1	-3	2	1	-7	11
Cc1cc(C)c(OCCOCCN2CCCC2)c(C)c1	8	-1	-12	1	2	-17
CCCNC(=O)C(Cc1ccc(I)cc1)NC(=O)C1CC1 (centres undefined)	6	-3	-4	1	5	5
COc1cccc(CNC(=O)CCC2CCCN(C3CCOCC3)C2)c1 (centres undefined)	15	8	-5	0	-6	3
CN1CCN(c2ccc(-c3ccnn3C(=O)Nc3cccc(C(F)(F)F)c3)cc2)CC1	28*	9	6	11	-14	-3
CCCc1nc2n[nH]c(N)c2c2c1CCC2	-6	-6	3	0	0	1
COc1ccc(-c2cc(-c3nc4ccccn4c3NCc3ccccc3)ccc2OC)cc1	48*	84*	0	26	-38	-16
Cn1c(=O)c2[nH]c(C3CCCC3)nc2n(C)c1=O	0	101*	1	1	-4	-20
CC(C)C[C@@H](CO)N(Cc1ccccc1)S(=O)(=O)N(Cc1ccccc1)[C@H](CO)CC(C)C	9	39*	2	20	-20	-8
Cc1cc(C)c2sc(NNC(=O)C3COc4ccccc4O3)nc2c1 (centres undefined)	-3	-18	0	0	2	16*
CCOc1cc(C2NC(=O)NC(C)=C2C(=O)OCC2CCCCC2)ccc1O (centres undefined)	29*	0	-5	3	-14	-3
Cc1ccc(OCCNC(=O)c2cccc(S(=O)(=O)N3CCN(C)CC3)c2)cc1	-9	-9	0	1	5	17
CCC(=NNS(=O)(=O)c1ccc(C)cc1)c1ccc(OC)c(C)c1	2	-12	-1	-2	-1	7
SMILES	CHRM5 antagonist	CHRM4 antagonist	CHRM5 agonist	CHRM4 agonist	M5 PAM	M4 PAM
COc1ccc(-[n+]2c(C)cc(/C=C3\Sc4ccccc4N3C)cc2C)cc1	48*	50*	6	10	-23	-23
O=C(NCc1ccccc1)C(=O)c1cn(CC(=O)N2CCOCC2)c2ccccc12	1	-3	1	2	4	1
CCOC(=O)c1nn(-c2ccc(F)cc2)c(=O)cc1OCC(=O)Nc1cccc(C)c1	-5	-26	5	-1	-5	24*
Cc1cccnc1CN1CCN(Cc2nc(C(c3ccccc3)c3ccccc3)no2)CC1	9	36*	-19	1	-36	-55
CCN(CC)S(=O)(=O)c1ccc(NC(=O)Nc2cccc(C(F)(F)F)c2)cc1	30*	9	9	17	-15	-11
COc1ccccc1NC(=O)CSc1nncn1N	-6	6	6	1	19*	-1
Fc1ccc(N2CCN(Cc3cn[nH]c3-c3ccccc3)CC2)cc1	4	-3	7	1	-3	-7
CCOc1ccc(-c2cccc(NC(=O)c3cccs3)c2)nn1	3	6	2	7	-5	-5
Cc1csc(C(=O)O)c1-c1c(C)csc1C(=O)O	16	-6	-2	1	0	23*
CC1CC(C)CN(C(=O)c2cc(-c3ccncc3)nc3ccccc23)C1 (centres undefined)	1	2	-4	2	3	6
CCOC(=O)CSc1nnc(NC(=O)CN2CCCCC2)s1	0	-10	-4	0	2	1
Cc1ccc(N2C(=O)CCSC23C(=O)Nc2ccccc23)cc1 (centres undefined)	7	27*	-7	1	-9	-18
CCCOC(=O)C1[C@H]2C(=O)N(C(C)c3ccc(OC)cc3)C[C@]23C=C[C@H]1O3 (some centres undefined)	4	-2	-2	1	-9	-2
Cc1ccc(C(=O)NC(NC(=S)Nc2ccc(S(N)(=O)=O)cc2)C(Cl)(Cl)Cl)cc1 (centres undefined)	8	18	-3	3	-8	0
COc1ccc(CCNC(=S)c2ccccc2)cc1OC	11	3	3	15	-15	-10
O=C(Cn1c(Cn2c(-c3cnccn3)nc3ccccc32)nc2ccccc21)c1ccc(OC(F)(F)F)cc1	-2	5	1	2	1	4
COc1ccccc1CCN1CCCC(CN(C)CC(C)(C)CO)C1 (centres undefined)	11	30*	-16	1	-1	-16
CCN(CC)CCCCCOc1ccccc1OC	-2	7	-5	2	2	2
c1ccc(CCNc2ncnc3ccccc23)cc1	30*	22	6	14	-16	-6
Cc1cc(C)nc(NC2=NCC(=O)N2c2cc(Cl)cc(Cl)c2)n1	-2	7	-1	1	7	0
COc1ccccc1NC(=O)Cc1nnc(SCC(=O)NC2CCCC2)n1C	23	15	-2	2	-7	-2
COc1ccc(N(CC(=O)NCCc2ccccc2)C(=O)c2csnn2)cc1OC	2	-1	0	0	2	4
OCCC1CN(Cc2cnc(-c3ccc(Cl)cc3)nc2)CCN1C1CCCCC1 (centres undefined)	30*	2	-9	5	-14	-25
NC(=O)CCN1CCN(CCOC2Cc3cc(Cl)ccc3Sc3ccccc32)CC1 (centres undefined)	28*	4	-5	7	-15	-18
CCN(CC)CC#CCC1(O)c2ccccc2-c2ccccc21	23	17	-6	1	-25	-11

High-throughput results: PubChem, The Scripps Research Institute Molecular Screening Center
